Bioassay records as filed in PubChem BioAssay.
MsrA inh: bovine MsrA inhibition | purified bovine MsrA, absorbance read-out | inhibition, % at 15.5 µM | 360,000 compounds, 0.75% hits; in the data active = inhibition above about 4.5%;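 also: 0% = vehicle wells with enzyme and 100% = reference inhibitor wells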
TbMetRS inhib: Trypanosoma brucei MetRS inhibition; inhibition, % at 11.9 µM; purified T. brucei MetRS, ATP depletion, Kinase-Glo luminescence; AID 624268; 360,000 compounds, 0.4% hits;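 active = inhibition above a per-plate cutoff of the control wells' mean inhibition plus 3 SD, cut at about 5.5% in these data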;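 also: 0% = DMSO wells median and 100% = median of wells with control inhibitor compound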
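technique = Kinase-Glo luminescence, ATP depletion format | system = purified MetRS (methionyl-tRNA synthetase) enzyme from Trypanosoma brucei | timing = 15 min preincubation, 2 h reaction, all 25 °C | evaluation = percent inhibition versus plate control medians | dosing = single dose, 11.9 µM final nominal, 0.9% final DMSO | also added = substrates ATP, L-methionine and bulk Escherichia coli tRNA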
m5-HT2A agonist: agonists of mouse serotonin 5-HT2A receptor (HTR2A); CHO-K1 mHTR2A beta-arrestin complementation, luminescence; percent of 30 µM serotonin response; activation, % at 7.6 µM; 360,000 compounds, 0.66% hits; AID 624169;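 active = activation above a run cutoff, the mean activation of all tested compounds plus 3 SD, cut at about 14% in these data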;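 also: 0% = plate median of compound wells and 100% = 30 µM serotonin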
Target sequence (P35363 whole entry, looked up): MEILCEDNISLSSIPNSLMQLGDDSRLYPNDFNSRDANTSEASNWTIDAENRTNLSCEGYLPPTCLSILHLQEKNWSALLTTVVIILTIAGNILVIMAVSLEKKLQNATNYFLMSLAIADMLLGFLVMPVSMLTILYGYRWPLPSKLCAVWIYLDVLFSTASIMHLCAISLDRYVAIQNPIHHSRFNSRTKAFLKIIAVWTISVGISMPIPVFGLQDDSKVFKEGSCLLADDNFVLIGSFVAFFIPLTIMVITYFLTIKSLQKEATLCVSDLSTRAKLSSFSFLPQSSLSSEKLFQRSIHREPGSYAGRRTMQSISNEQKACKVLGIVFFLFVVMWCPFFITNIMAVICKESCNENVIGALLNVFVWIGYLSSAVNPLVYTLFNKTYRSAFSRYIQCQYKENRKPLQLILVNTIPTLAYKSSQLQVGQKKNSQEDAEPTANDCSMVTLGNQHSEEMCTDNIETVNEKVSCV
AHR act: activators of human aryl hydrocarbon receptor | P35869 | AHR-responsive luciferase reporter cells, luminescence | activation, % at 5 µM | 320,000 compounds, 2.5% hits | AID 2796; in the data active = activation above about 47%;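 also: 0% = vehicle wells and 100% = reference agonist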
AI-2 QS modul: modulates the Vibrio harveyi AI-2 quorum sensing system; AID 2094; 300,000 compounds, 0.4% hits; activity change, % at 7.5 µM; Vibrio harveyi JMH597 AI-2 luminescence/OD600 ratio, 9 h; active compounds read low; strain lacks LuxN and CqsS sensors; 0 = neutral-control median; in the data active = activity change below about -75%, passing the limit was not always enough;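 also: luminescence divided by OD600 gain over 9 h not by final OD600 alone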
bovine MsrA act: bovine methionine sulfoxide reductase A activation; activation, % at 10.6 µM; purified bovine MsrA, absorbance read-out; AID 602163; 360,000 compounds, 0.3% hits; in the data active = activation above about 7.5%;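 also: 0% = vehicle and 100% = reference activator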
OPRM1 ag: counter-screen for mouse HTR2A agonists: human mu opioid receptor agonists; U2OS OPRM1 beta-arrestin PathHunter, luminescence; DMSO 0%, DAMGO 9.3 µM 100%; shares compounds with m5-HT2A agonist; 2,300 compounds, 5.3% hits; activation, % at 9.3 µM;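 active = mean activation above the mean of DMSO-only wells plus 3 SD, cut at about 0.5% in these data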
HTR2A ag conf: confirmation of mouse HTR2A serotonin receptor agonists; shares compounds with m5-HT2A agonist; CHO-K1 PathHunter beta-arrestin recruitment, luminescence; DMSO 0%, 30 µM serotonin 100%; activation, % at 7.6 µM; 2,300 compounds, 19% hits;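 active = mean activation across triplicates above the hit threshold derived in the original primary screen, cut at about 15% in these data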
* hit, by the source's call; nt = no result given. Hits are enriched below; roughly 4.4% of the tested compounds scored in any of these assays.

SMILES	MsrA inh	TbMetRS inhib	m5-HT2A agonist	AHR act	AI-2 QS modul	bovine MsrA act	OPRM1 ag	HTR2A ag conf
COc1cc(-c2nnc(COC(=O)c3nn(CC(C)C)c(=O)c4ccccc34)o2)cc(OC)c1OC	-1	0	5	2	23	-3	nt	nt
CC(C)c1cccc(C(C)C)c1OC(=O)[C@H]1OC(c2ccc(Br)cc2)=C[C@@H]1c1ccc(Br)cc1	0	0	3	-2	nt	1	nt	nt
Cc1ccsc1C(=O)N/N=C/c1ccc2c(c1)OCO2	4	-3	4	10	13	-8	nt	nt
C=C(C)C1CC=C(CN2CCC(C(=O)OCC)CC2)CC1 (centres undefined)	0	-2	18*	0	0	-15	0	26*
COc1ccc(CC(=O)Nc2nc3ccccc3[nH]2)cc1	0	0	1	6	2	-8	nt	nt
NCCSC1CC(=O)N(c2ccc(F)cc2)C1=O (centres undefined)	-1	-1	14	1	25	-2	nt	nt
CC(C)Cn1c(SCC(=O)NCCCN2CCCC2=O)nc2ccccc21	0	-1	16*	6	12	-7	-1	-5
O=C(O)/C=C/C(=O)NCCc1ccccc1	0	0	3	0	19	-2	nt	nt
O=C(O)C1CC=CCC1C(=O)Nc1cccc(Cl)c1 (centres undefined)	0	-2	2	4	0	-12	nt	nt
O=C(CN(C(=O)C1CSC(=O)C1)c1ccc(F)cc1)NCc1ccc2c(c1)OCO2 (centres undefined)	0	0	12	0	4	-4	nt	nt
CN(C)NC1=CC(=[N+]2CCCC2)CC(C)(C)C1	1	-1	-2	-1	20	-5	nt	nt
CC(C)Oc1ccc(S(=O)(=O)N2CCOCC2)cc1NC(=O)CC1OC(=O)c2ccccc21 (centres undefined)	-1	0	16*	-3	nt	-3	0	0
CCOC(=O)/C(C#N)=C1/C=Nc2ccccc2N1	2	0	4	-7	-5	0	nt	nt
Fc1ccc(F)c(CN2CCN(c3ncccn3)CC2)c1	nt	-1	44*	1	24	-4	-1	101*
COc1cccc(COC(=O)C(Cc2ccccc2)NC(=O)c2ccco2)c1 (centres undefined)	2	0	17*	nt	nt	-3	0	9
CCOC(=O)c1sc(N)c(C(=O)OC)c1C	1	1	0	0	15	-4	nt	nt
COc1cccc(CN2CCCN(S(=O)(=O)c3ccc(Br)cc3)CC2)c1	nt	-1	29*	5	31	-14	0	5
COc1ccc(-c2cccc(NS(=O)(=O)c3cccc([N+](=O)[O-])c3)c2)nn1	-1	0	17*	-1	31	-2	0	-3
CC(OC(=O)CCCN=C1NS(=O)(=O)c2ccccc21)C(=O)Nc1ccccc1F (centres undefined)	0	0	25*	2	1	-4	-1	-4
COc1ccc(NC(=O)C2CC(=O)N(c3ccccc3C)C2)c(OC)c1 (centres undefined)	0	0	15*	3	-1	-5	-1	-3
C[C@H](CO)N1C[C@H](C)[C@@H](CN(C)C(=O)Cc2cccnc2)Oc2ncc(C#CCc3ccccc3)cc2C1=O	0	nt	nt	nt	nt	nt	nt	nt
CCOC(=O)[C@H]1[C@H]2COc3ccc(OC)cc3[C@@H]2N2C(=O)[C@H](C)NC(=O)[C@@]12C	0	0	20*	0	nt	-4	-1	-2
CC(=O)Nc1ccc(/C=C/c2noc(-c3ccccc3O)n2)cc1	nt	0	-4	4	-3	-5	nt	nt
COc1ccccc1-c1nc(C#N)c(N2CCN(c3ccccc3)CC2)o1	1	0	-2	11	8	1	nt	nt
Oc1cccc2ccc(/C=C/c3ccccc3Cl)nc12	0	0	-18	15	-9	-4	nt	nt
SMILES	MsrA inh	TbMetRS inhib	m5-HT2A agonist	AHR act	AI-2 QS modul	bovine MsrA act	OPRM1 ag	HTR2A ag conf
CCOC(=O)c1cc2cc(OC)ccc2n1C1CCN(CCc2ccccc2)CC1	0	-1	20*	nt	nt	-11	0	-7
O=C(O)C1CC=CCC1C(=O)NCCc1cccc(Cl)c1 (centres undefined)	nt	-1	24*	1	23	-1	0	-1
CCCCN(C(=O)CCC(=O)Nc1cc(C)on1)C(C(=O)NC1CCCC1)c1cccc(OC)c1 (centres undefined)	2	-1	14*	1	36	-9	-1	-5
Cc1ccccc1S(=O)(=O)N(C)C[C@@H]1OCc2ccccc2-c2c(n(C)c3ccccc23)C(=O)N([C@H](C)CO)C[C@@H]1C	0	-3	56*	nt	nt	-10	0	4
COCCn1c(=O)[nH]c2cc(C(=O)N3CCN(c4cccc(C)c4C)CC3)ccc2c1=O	0	-1	15*	0	nt	1	0	1
O=C(Cn1cnc2ccccc2c1=O)N1CCN(Cc2ccc3c(c2)OCO3)CC1	1	-1	15*	-1	3	-12	-1	47*
O=C1c2ccccc2C(=O)N1CCc1c[nH]c2ccc(O)cc12	1	0	18*	-6	20	-1	-1	-5
Cc1c(-c2nc3ccccc3[nH]2)cnn1C	-1	0	-2	-1	nt	-2	nt	nt
COc1ccc(OC)c(CN2CCN(C(=O)c3ccco3)CC2)c1	-1	-2	16*	-1	10	-12	1.2*	34*
CC(=O)Nc1nc2ccccc2n1CCN(C)C	2	-2	-3	1	17	-12	nt	nt
Cc1cc(C)c(S(=O)(=O)c2cccc(Cl)c2)c(Cl)n1	0	-1	-3	0	19	-11	nt	nt
Cc1ccc(-c2csc(NC(=O)C3=NN(c4ccccc4)C(=O)CC3)n2)cc1	2	-1	18*	28	17	-7	0	-1
CSc1cccc(CN2CCCC(C(=O)Nc3cccc(-n4cccn4)c3)C2)c1 (centres undefined)	-2	3	-17	27	30	-8	nt	nt
Cc1ccc(SCn2nnc3ccccc3c2=O)c(C)c1	-1	0	25*	1	-15	-3	0	0
O=C(/C=C/c1ccco1)Nc1ccccc1C(=O)O	3	-1	4	6	29	-6	nt	nt
COc1cc(OC)c(NC(=O)c2ccco2)cc1Cl	1	-1	3	-5	15	-12	nt	nt
